Data from ChEMBL document CHEMBL3046847, “Synthesis and in vitro antiproliferative activity of novel 12(H)-quino[3,4-b][1,4]benzothiazine derivatives” (Med Chem Res, 2013).
Converted amounts (≈) assume the structure as drawn.

Columns and labels:
C32 = assay: Cytotoxicity against Homo sapiens (human) C32 cells assessed as cell viability after 72 hr by WST-1 assay; format: functional, cell-based
Outline: (§1)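 Cells grown in D-MEM with 12 % FCS, streptomycin and penicillin at 37 °C, 5 % CO2, seeded at 1×10^4 cells/well. Exposed to compounds at 0–100 μg/ml for 72 h, then incubated with WST-1 for 2 h. Absorbance was read at 450 nm against a background control. Values are means of at least two independent experiments run in triplicate.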

SNB-19 = assay: Cytotoxicity against Homo sapiens (human) SNB19 cells assessed as cell viability after 72 hr by WST-1 assay; format: functional, cell-based; outline: as §1
[1] = Homo sapiens, C32, 72 h, read-out: IC50
[2] = Homo sapiens, SNB-19, 72 h, read-out: IC50

Compound	IC50 (C32; [1]) [µg/mL]	IC50 (SNB-19; snb-19)	IC50 (SNB-19; [2]) [µg/mL]	IC50 (C32; c32)
Cc1ccc2c(c1)Sc1cnc3ccccc3c1N2	8.7 (≈ 32.9 µM)	Not Active	–	–
c1ccc2c(c1)Nc1c(cnc3ccccc13)S2	8.9 (≈ 35.6 µM)	–	9.6 (≈ 38.3 µM)	–
Fc1ccc2c(c1)Sc1cnc3ccccc3c1N2	9.4 (≈ 35 µM)	Not Active	–	–
Fc1ccc2c(c1)Sc1cnc3ccccc3c1N2CCN1CCCCC1	7 (≈ 18.4 µM)	–	12.4 (≈ 32.7 µM)	–
Cc1cccc2c1Nc1c(cnc3ccccc13)S2	–	Not Active	–	Not Active
c1ccc2c(c1)Sc1cnc3ccccc3c1N2CCN1CCCCC1	5.6 (≈ 15.5 µM)	–	6.7 (≈ 18.5 µM)	–
CN(C)CCCN1c2cccnc2Sc2cnc3ccccc3c21	6.5 (≈ 19.3 µM)	–	8.2 (≈ 24.4 µM)	–
Clc1ccc2c(c1)Sc1cnc3ccccc3c1N2	7.8 (≈ 27.4 µM)	Not Active	–	–
Brc1ccc2c(c1)Sc1cnc3ccccc3c1N2	8.6 (≈ 26.1 µM)	Not Active	–	–
c1cnc2c(c1)Nc1c(cnc3ccccc13)S2	8.7 (≈ 34.6 µM)	–	10.2 (≈ 40.6 µM)	–
Cc1ccc2c(c1)Sc1cnc3ccccc3c1N2CCN1CCCCC1	6.9 (≈ 18.4 µM)	–	6.6 (≈ 17.6 µM)	–
c1cnc2c(c1)N(CCN1CCCCC1)c1c(cnc3ccccc13)S2	7.9 (≈ 21.8 µM)	–	7.3 (≈ 20.1 µM)	–
